OX1R antag-1 – antagonists of human orexin 1 receptor (OX1R). OX1R-expressing cells, FRET antagonist read-out. inhibition, % at 6.6 µM. actives 1.8% (n = 330,000). AID 485270; in the data active = inhibition mostly above about 38%, no sharp cut-off; inactive = mostly below about 40%
Target sequence (O43613 whole entry, looked up): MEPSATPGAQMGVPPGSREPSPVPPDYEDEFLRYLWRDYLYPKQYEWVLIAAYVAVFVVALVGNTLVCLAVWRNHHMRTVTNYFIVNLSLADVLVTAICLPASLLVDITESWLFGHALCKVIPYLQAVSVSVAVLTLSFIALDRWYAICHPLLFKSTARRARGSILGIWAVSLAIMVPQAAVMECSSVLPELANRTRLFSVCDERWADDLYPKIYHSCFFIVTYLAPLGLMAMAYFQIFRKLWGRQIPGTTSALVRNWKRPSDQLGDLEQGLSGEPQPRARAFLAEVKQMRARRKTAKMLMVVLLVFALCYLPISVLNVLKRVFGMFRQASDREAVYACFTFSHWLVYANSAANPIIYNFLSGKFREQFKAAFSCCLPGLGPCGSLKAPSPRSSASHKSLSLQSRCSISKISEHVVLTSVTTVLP
PGE2 EP2 inh – inhibitors of human EP2 prostaglandin E2 receptor; C6 glioma cells expressing human EP2, cAMP TR-FRET; cells stimulated with saturating PGE2; inhibition, % at 25 µM; actives 0.52% (n = 260,000); AID 1422;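 active = percent inhibition above 40 after rounding to a whole number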;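 also: rat C6 glioma host cells with rolipram phosphodiesterase inhibitor present; the protocol text gives 20 µM as final concentration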
EP2 modulator – EP2 receptor (human) modulation. P43116. EP2-expressing cells, cAMP HTRF FRET, PGE2 co-stimulation. induction, % at 25 µM. actives 0.83% (n = 260,000);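 active = compounds whose cAMP rise, as percent of the full-agonist control response, exceeds 60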;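 also: rat C6 glioma line stably carrying human EP2 under a CMV promoter; the protocol text gives 20 µM as final concentration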
CHO parental Ca – signal in parental CHO cells, OX1R antagonist counter-screen | parental CHO-K1, ATP-induced calcium, Fluo-8 fluorescence | inhibition, % at 5.6 µM | actives 0.63% (n = 330,000);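 active = inhibition above that plate's mean sample inhibition plus 3 SD, cut at about 26% in these data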
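Assay system: parental CHO cells; Read-out basis: percent inhibition of ATP-evoked calcium rise, normalized to controls; Benchmarks: ATP and no-ATP DMSO wells; Compound dosing: single nominal dose of 5.6 µM per compound; Signal: Fluo-8 calcium dye fluorescence; Also added: ATP as calcium-mobilizing challenge; Repeats: singlicate.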
GPR7 antagonist – blocks human GPR7 receptor signaling. P48145. GPR7-expressing cells, fluorescence antagonist assay. inhibition, % at 4.4 µM. actives 1.1% (n = 290,000). AID 1861; in the data active = inhibition above about 16%, passing the limit was not always enough;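 also: cells stimulated with the agonist NPW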
OX1R antag-2 – blocks the human orexin 1 receptor | CHO/OX1R cells, Fluo-8 calcium fluorescence, orexin A | O43613 | actives 0.43% (n = 330,000) | AID 434989 | inhibition, % at 5 µM;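 active = inhibition above its plate's threshold, mean inhibition of all tested compounds on the plate plus 3 SD, cut at about 37% in these data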
Of the large screens only hits and unclear results are named; the others gave an inactive call; ! = not active in a repeat. Compounds with a hit are over-represented: about 3.7% of the library has one in this group of screens.

CCNc1nc(CC)nc2c1oc1ccccc12	none
Cc1ccc2[nH]c3c(c2c1)CCC3=O	PGE2 EP2 inh 42
COc1ccc(/C=C\C(=O)O[C@@H]2C(O)C(O[C@@H]3OC(C)[C@H](O[C@@H]4OCC(O[C@H]5O[C@H](CO)[C@@H](O)C(O)C5O)C(O)C4O)C(O)C3O)[C@H](OC(=O)[C@]34CCC(C)(C)C[C@@H]3C3=CCC5[C@@]6(C)CC(O)C(O[C@@H]7OC(CO)C(O)[C@H](O)[C@H]7O)[C@@](C)(C(=O)O)C6CC[C@@]5(C)[C@]3(CO)CC4)O[C@H]2C)cc1 (stereo partly specified)	CHO parental Ca 101, OX1R antag-2 110 (no result: PGE2 EP2 inh, EP2 modulator, GPR7 antagonist)
CCCn1cc(SCC(=O)NCc2ccc3c(c2)OCO3)c2ccccc21	none
O=C(c1ccc(C(F)(F)F)cc1)C1CCCN(Cc2cccn2-c2ncccn2)C1 (stereo unspecified)	none
O=C(c1ccccc1)c1cc[n+]([O-])cc1	OX1R antag-1 42
Cc1c(NC(=O)c2ccccc2N(C)S(=O)(=O)c2ccccc2)c(=O)n(-c2ccccc2)n1C	OX1R antag-1 40.6
CCOC(=O)C(=Cc1ccc(-c2ccsc2C(=O)OC)o1)C(=O)OCC	none
C=CC[n+]1c(/C=C/c2ccc(OC(C)=O)c(OC)c2)ccc2ccccc21	OX1R antag-1 48.4 (no result: PGE2 EP2 inh, EP2 modulator)
CCCCCC(=O)N/N=C/c1ccc([N+](=O)[O-])o1	OX1R antag-1 35.5
OC1(c2cccc(C(F)(F)F)c2)CCN(Cc2nnnn2Cc2ccco2)CC1	none (no result: OX1R antag-1, CHO parental Ca, GPR7 antagonist, OX1R antag-2)
CCCn1cc(SCC(=O)Nc2nnc(C)s2)c2ccccc21	none
CCOC(=O)C1=C(C)Nc2ccccc2N=C1NC(=O)c1oc2ccccc2c1COC	OX1R antag-1 30 (no result: PGE2 EP2 inh, EP2 modulator, GPR7 antagonist)
CCOc1cc(N(CC)CC)ccc1/C=C(/C#N)c1nc2ccccc2[nH]1	OX1R antag-1 71.0, CHO parental Ca 70.5, OX1R antag-2 109.2 (no result: PGE2 EP2 inh)
Cn1nnnc1SCCNCc1ccccc1OCc1ccc(Cl)cc1	none
O=C(Nc1cccc(Cl)c1)Nc1ccc2nccnc2c1	OX1R antag-1 34 (no result: PGE2 EP2 inh, EP2 modulator)
COc1ccccc1CNC(=O)CN1CCN(Cc2ccc(Cl)cc2)C1=O	none (no result: EP2 modulator)
O=C(Nc1cccc(S(=O)(=O)N2CCCCC2)c1)C1CCCN1S(=O)(=O)c1ccccc1F (stereo unspecified)	OX1R antag-1 27.9 (no result: PGE2 EP2 inh, EP2 modulator, GPR7 antagonist)
CC(C)c1ccc(N2C(=O)/C(=C/N(C)C)SC2=S)cc1	OX1R antag-2 52
NS(=O)(=O)c1ccc(CCNC(=O)CC(NC(=O)c2ccccc2Cl)c2ccccc2)cc1 (stereo unspecified)	none
COc1cccc(C2(NC(=O)CCn3nc(C)cc3C)CCCC2)c1	none (no result: OX1R antag-1, CHO parental Ca, GPR7 antagonist, OX1R antag-2)
CCC(C)NCC(=O)Nc1cc(S(=O)(=O)N(CC)c2ccccc2)ccc1Cl (stereo unspecified)	none
COc1ccc(CCn2c(=N)c(C(=O)NCC3CCCO3)cc3c(=O)n4ccccc4nc32)cc1OC (stereo unspecified)	OX1R antag-1 50 (no result: PGE2 EP2 inh, EP2 modulator)
Cc1ccc(C)c(OCC(=O)Nc2ccc3c(c2)OCO3)c1	none (no result: PGE2 EP2 inh)
COc1cc(/C=C2\SC(=O)NC2=O)ccc1Oc1ccc([N+](=O)[O-])cn1	OX1R antag-1 53
O=C(CNc1ccccc1)N/N=C/c1ccc([N+](=O)[O-])o1	OX1R antag-1 51.1
Nc1ccc(O)c([N+](=O)[O-])c1	OX1R antag-1 48.9 (no result: PGE2 EP2 inh, EP2 modulator, GPR7 antagonist)
COC1=CC(=O)C=C(OC)C1=O	PGE2 EP2 inh 75 (no result: OX1R antag-1, CHO parental Ca, GPR7 antagonist, OX1R antag-2)
COc1ccc(-n2nc3cc(N)c(Br)cc3n2)cc1	OX1R antag-1 43.3 (no result: PGE2 EP2 inh, EP2 modulator)
CCC(CC)C(=O)Nc1cc(=O)n(C)c(=O)n1C	none
COc1ncnc2c1NC1=C(S2)C(=NCCC(=O)O)CC(C)(C)C1	OX1R antag-1 71
CS(=O)(=O)c1ccc2nc(NC(=O)Cc3ccccc3)sc2c1	none
Cc1ccc(C(=O)N/N=C/c2ccc(-c3ccc(Br)cc3[N+](=O)[O-])o2)o1	none (no result: PGE2 EP2 inh, EP2 modulator)
CCCc1nc(C(C)(C)O)c(C(=O)OCc2oc(=O)oc2C)n1Cc1ccc(-c2ccccc2-c2nn[nH]n2)cc1	none (no result: OX1R antag-1, CHO parental Ca, GPR7 antagonist, OX1R antag-2)
Cc1ccc(C(=O)CSc2cnc3ccccc3n2)cc1C	OX1R antag-1 66
O=C(CN1N=C(c2ccccc2)Cn2c(cc3sccc32)C1=O)NC1CCCC1	none (no result: OX1R antag-1, PGE2 EP2 inh, CHO parental Ca, GPR7 antagonist, OX1R antag-2)
Cc1c(NC(=O)c2ccc(N(C)S(C)(=O)=O)cc2)c(=O)n(-c2ccccc2)n1C	none
CC(C)(C)C(=O)NC(=S)NCCc1ccccc1	none
Clc1ccc(/C=C/c2nc(Cl)c(-c3ccc(Cl)cc3)c(Cl)n2)cc1	PGE2 EP2 inh 43!
CC(=O)Nc1ccc(S(=O)(=O)Oc2ccccc2N2CCCCC2)cc1	GPR7 antagonist 20
O=C(Nc1ccc([N+](=O)[O-])cn1)c1ccc(Br)o1	OX1R antag-1 64.1
COc1ccccc1C1CN(c2ccccc2)N=C1c1cccs1 (stereo unspecified)	EP2 modulator 68
COc1ccc(/C=N/NC(=O)c2ccccc2O)cc1COc1ccccn1	none
O=C(O)c1ccccc1-c1ccc(/C=C/c2cc(C(F)(F)F)[nH]c(=O)n2)o1	none (no result: OX1R antag-1, CHO parental Ca, OX1R antag-2)
CC1(C)Cc2nc3sc4c(SCC(=O)NCc5ccccc5)ncnc4c3cc2CO1	EP2 modulator 63.2
COCCSc1ccccc1C(=O)Nc1cc(C)cc(C)c1	none
CN(Cc1ccccc1)C(=O)c1ccccc1Br	none
CCCCn1c(N)c(N(CC(C)C)C(=O)c2cccc(S(=O)(=O)N3CCCCC3)c2)c(=O)[nH]c1=O	none (no result: PGE2 EP2 inh, EP2 modulator, GPR7 antagonist)
C=CCSc1nc2c(c(=O)n(C)c(=O)n2C)n1Cc1ccccc1Cl	EP2 modulator 93.0 (no result: OX1R antag-1, CHO parental Ca, GPR7 antagonist, OX1R antag-2)
CCCn1c(N)c(N(CCOC)C(=O)c2ccccc2F)c(=O)[nH]c1=O	none (no result: PGE2 EP2 inh, EP2 modulator)
COc1ccc(-c2cc(-c3ccccc3O)[nH]n2)cc1OC	none
COc1ccc(NC(=O)C(C)N2c3cccc4cccc(c34)S2(=O)=O)cc1OC (stereo unspecified)	CHO parental Ca 41
CCN(Cc1nc(-c2cccc(C)c2)no1)C(=O)c1ccc2c(c1)OCO2	none (no result: PGE2 EP2 inh, EP2 modulator)
COc1ccc(S(=O)(=O)N2CCN(CCC(=O)Nc3ccccc3F)CC2)cc1	none
CC1CCN(C(=O)CSc2nnc(Cc3cccn3C)n2CCc2ccccc2)CC1	none
COc1ccc(-c2cc(N)n(S(=O)(=O)Cc3ccccc3)n2)c(OC)c1	OX1R antag-1 61
COc1cccc(C2N(c3ccccc3)CCN2c2ccccc2)c1OC	EP2 modulator 64
CC1CCN(CC(=O)N2c3ccccc3Sc3cc4ccccc4cc32)CC1	PGE2 EP2 inh 46 (no result: OX1R antag-1, CHO parental Ca, GPR7 antagonist, OX1R antag-2)
Nc1cc(S(=O)(=O)Nc2ccccc2Cl)ccc1N1CCCCC1	CHO parental Ca 30, OX1R antag-2 45 (no result: PGE2 EP2 inh, EP2 modulator, GPR7 antagonist)
CCc1nnc2n1N=C(c1ccc(-c3ccc(Cl)cc3Cl)o1)CS2	none (no result: OX1R antag-1, PGE2 EP2 inh, EP2 modulator, CHO parental Ca, OX1R antag-2)
NC(=O)c1c(-c2ccc(Cl)cc2Cl)csc1NC(=O)Cc1ccccc1	OX1R antag-1 58, CHO parental Ca 56

Screening data (PubChem)
